ChEMBL document CHEMBL1121966, “(2R*,3S*)-1-[125I]Iodo-2,3-bis(4-hydroxyphenyl)pentane ([125I]iodonorhexestrol) and (2R*,3S*)-1-[77Br]Bromo-2,3-bis(4-hydroxyphenyl)pentane ([77Br]bromonorhexestrol), two gamma-emitting estrogens that show receptor-mediated uptake by target tissues in vivo” (1982)
Several values for one entry are separate records, joined by “and”; a condition that tells them apart may be missing. Equal entries are not always repeated.

Columns and labels:
[1] = Esophagus/blood distribution ratio was determined in immature female rats at 1 hr with unlabeled estradiol; format: functional
Method in brief: (§1)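 Immature (25-day, ca. 50 g) Sprague-Dawley female rats received an iv injection (jugular or tail vein) of HPLC-purified tracer in ethanol plus 0.9% NaCl/rat serum 1:1. Doses were 2 μCi [125I]iodo tracer (≤15 pmol), or 2 μCi [77Br]bromo tracer (≤1.25 pmol) with 2 μCi 16α-[125I]iodoestradiol. Animals were killed at 1 h; blood and tissues were weighed and γ-counted. Blocking: coinjected unlabeled estradiol, 9 μg (iodo) or 18 μg (bromo). Mean ± SD.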

[2] = Ovary/blood distribution ratio was determined in immature female rats at 6 hr; format: functional
Method in brief: (§2)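 Dual-label study in immature 25-day female Sprague-Dawley rats (ca. 50 g). Each received 2 μCi [77Br]bromo tracer (≤1.25 pmol/dose) and 2 μCi 16α-[125I]iodoestradiol (2 pmol/dose) by tail or jugular vein, in ethanol diluted with saline/rat serum 1:1. Rats were killed at 3 or 6 h; blood and 11 tissues were weighed and counted. Five rats per time point; mean ± SD.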

[3] = Tissue/blood distribution ratio was measured in immature female rats at 6 hr; format: functional
Method in brief: (§3)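 Immature (25 day) female Sprague-Dawley rats (ca. 50 g) were dosed iv (jugular or tail vein) in ethanol plus 0.9% NaCl/rat serum (1:1). Doses were 2 μCi of [125I]iodonorhexestrol (≤15 pmol/dose), or 2 μCi each of [77Br]bromonorhexestrol (≤1.25 pmol/dose) and 16α-[125I]iodoestradiol (2 pmol/dose). Rats were killed at 1, 3 or 6 h; blood and tissues were weighed and γ-counted. Thyroid weight assumed 0.005 g/100 g body weight. Mean ± SD.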

[4] = Spleen/blood distribution ratio was determined immature female rats at 3h; format: functional; method in brief: as §3
[5] = Thyroid/blood distribution ratio was determined in immature female rats at 6 hr; format: functional; method in brief: as §3
[6] = Percent injected dose per gram liver at 6 hr; format: functional; method in brief: as §3
[7] = Muscle/blood distribution ratio was determined in immature female rats at 6 hr; format: functional; method in brief: as §2
Rattus norvegicus [8] = organism: Rattus norvegicus; test: Percent injected dose per gram thyroid at 1 hr with unlabeled estradiol; format: functional, Thyroid gland
Method in brief: (§4)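 Same iv biodistribution in immature female rats, killed at 1 h, with unlabeled estradiol coinjected to block receptor uptake: 9 μg with [125I]iodonorhexestrol (3 rats), 18 μg with the [77Br]bromonorhexestrol/16α-[125I]iodoestradiol pair (5 rats). Tissue and blood radioactivity were counted as % injected dose/g and tissue-to-blood ratio.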

[9] = Muscle/blood distribution ratio was determined immature female rats at 1 hr with unlabeled estradiol; format: functional; method in brief: as §1
[10] = Spleen/blood distribution ratio was determined immature female rats at 1 hr; format: functional; method in brief: as §3
[11] = Uterus/blood distribution ratio was measured in immature female rats at 1 hr; format: functional; method in brief: as §3
Rattus norvegicus [12] = organism: Rattus norvegicus; test: Percent injected dose per gram thyroid at 6 hr; format: functional, Thyroid gland; method in brief: as §3
[13] = Ovary/blood distribution ratio was determined in immature female rats at 1 hr with unlabeled estradiol; format: functional; method in brief: as §1
Rattus norvegicus [14] = organism: Rattus norvegicus; test: Percent injected dose per gram thyroid at 1 hr; format: functional, Thyroid gland; method in brief: as §3
Rattus norvegicus [15] = organism: Rattus norvegicus; test: Percent injected dose per gram Uterus at 6 hr; format: functional; method in brief: as §2
Rattus norvegicus [16] = organism: Rattus norvegicus; test: Percent injected dose per gram kidney at 1 hr; format: functional; method in brief: as §1
Rattus norvegicus [17] = organism: Rattus norvegicus; test: Percent injected dose per gram Uterus at 1 hr with unlabeled estradiol.; format: functional; method in brief: as §1
Rattus norvegicus [18] = organism: Rattus norvegicus; test: Percent injected dose per gram esophagus at 3h; format: functional; method in brief: as §2
Rattus norvegicus [19] = organism: Rattus norvegicus; test: Percent injected dose per gram liver at 3h; format: functional; method in brief: as §3
Rattus norvegicus [20] = organism: Rattus norvegicus; test: Percent injected dose per gram kidney at 3h; format: functional; method in brief: as §2
[21] = Ovary/blood distribution ratio was determined in immature female rats at 3h; format: functional; method in brief: as §2
[22] = Uterus/blood distribution of compound was measured in immature female rats at 1 hr with unlabeled estradiol; format: functional; method in brief: as §4
Rattus norvegicus [23] = organism: Rattus norvegicus; test: Percent injected dose per gram liver at 1 hr; format: functional; method in brief: as §3
[24] = Spleen/blood distribution ratio was determined immature female rats at 6 hr; format: functional; method in brief: as §3
[25] = Lung/blood distribution ratio was determined in immature female rats at 1 hr with unlabeled estradiol; format: functional; method in brief: as §1
[26] = Uptake ratio was measured with 16-alpha-[125I]-iodo-17-beta-estradiol in immature rats at 6 hr; format: functional
Method in brief: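 Immature (25 day, ca. 50 g) female Sprague-Dawley rats received iv (jugular or tail vein) 2 μCi each of the 77Br ligand (≤1.25 pmol/dose) and 16α-[125I]iodoestradiol (2 pmol/dose), in ethanol plus 0.9% NaCl/rat serum 1:1. Rats were killed at 3 or 6 h, five per time point. Blood and tissues were weighed and counted. The 77Br/125I ratio was calculated per rat and averaged. Nontarget was the mean of esophagus, spleen, lung and muscle.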

Rattus norvegicus [27] = organism: Rattus norvegicus; test: Percent injected dose per gram Ovaries at 1 hr; format: functional; method in brief: as §1
Rattus norvegicus [28] = organism: Rattus norvegicus; test: Percent injected dose per gram Uterus at 1 hr; format: functional; method in brief: as §1
Rattus norvegicus [29] = organism: Rattus norvegicus; test: Percent injected dose per gram blood at 6 hr; format: functional; method in brief: as §2
Rattus norvegicus [30] = organism: Rattus norvegicus; test: Percent injected dose per gram spleen at 3h; format: functional; method in brief: as §3
[31] = Uterus/blood distribution ratio was measured in immature female rats at 6 hr; format: functional; method in brief: as §3
Rattus norvegicus [32] = organism: Rattus norvegicus; test: Percent injected dose per gram Muscle at 1 hr; format: functional; method in brief: as §1
[33] = Thyroid/blood distribution ratio was determined in immature female rats at 1 hr with unlabeled estradiol; format: functional; method in brief: as §4
Rattus norvegicus [34] = organism: Rattus norvegicus; test: Percent injected dose per gram esophagus at 1 hr with unlabeled estradiol; format: functional; method in brief: as §1
Rattus norvegicus [35] = organism: Rattus norvegicus; test: Percent injected dose per gram Uterus at 3h; format: functional; method in brief: as §2
Rattus norvegicus [36] = organism: Rattus norvegicus; test: Percent injected dose per gram kidney at 1 hr with unlabeled estradiol; format: functional; method in brief: as §1
[37] = Muscle/blood distribution ratio was determined in immature female rats at 1 hr; format: functional; method in brief: as §1
Rattus norvegicus [38] = organism: Rattus norvegicus; test: Percent injected dose per gram Muscle at 1 hr with unlabeled estradiol; format: functional; method in brief: as §1
Rattus norvegicus [39] = organism: Rattus norvegicus; test: Percent injected dose per gram thyroid at 3h; format: functional, Thyroid gland; method in brief: as §3
[40] = Liver/blood distribution ratio was determined in immature female rats at 3h; format: functional; method in brief: as §2
Rattus norvegicus [41] = organism: Rattus norvegicus; test: % compound injected per gram uterus at 6 hr; format: functional
[42] = Muscle/blood distribution ratio was determined in immature female rats at 3h; format: functional; method in brief: as §2
[43] = Tissue/blood distribution ratio was measured in immature female rats at 1h, unlabeled estradiol (18 microg) coinjected; format: functional
Method in brief: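 Immature female rats given iv [77Br]bromonorhexestrol with 16α-[125I]iodoestradiol (2 μCi each) plus 18 μg unlabeled estradiol coinjected; killed at 1 h. Tissue and blood were weighed and counted, and tissue-to-blood radioactivity ratios were computed; 5 animals, mean ± SD.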

Rattus norvegicus [44] = organism: Rattus norvegicus; test: Percent injected dose per gram blood at 3h; format: functional; method in brief: as §2
[45] = Thyroid/blood distribution ratio was determined in immature female rats at 3h; format: functional; method in brief: as §3
[46] = Esophagus/blood distribution ratio was determined in immature female rats at 6 hr; format: functional; method in brief: as §2
Rattus norvegicus [47] = organism: Rattus norvegicus; test: Percent injected dose per gram Muscle at 3h; format: functional; method in brief: as §2
Rattus norvegicus [48] = organism: Rattus norvegicus; test: Percent injected dose per gram spleen at 1 hr with unlabeled estradiol; format: functional; method in brief: as §4
Rattus norvegicus [49] = organism: Rattus norvegicus; test: Percent injected dose per gram lung at 3h; format: functional; method in brief: as §3
[50] = Tissue/blood distribution ratio was measured in immature female rats at 1 hr; format: functional; method in brief: as §3
[51] = Esophagus/blood distribution ratio was determined in immature female rats at 3h; format: functional; method in brief: as §2
Rattus norvegicus [52] = organism: Rattus norvegicus; test: Percent injected dose per gram esophagus at 6 hr; format: functional; method in brief: as §2
Rattus norvegicus [53] = organism: Rattus norvegicus; test: Percent injected dose per gram Ovaries at 6 hr; format: functional; method in brief: as §2
[54] = Kidney/blood distribution ratio was determined in immature female rats at 3h; format: functional; method in brief: as §2
[55] = Lung/blood distribution ratio was determined in immature female rats at 1 hr; format: functional; method in brief: as §1

Q: Which Ratio [1] does the source give for `CC[C@H](c1ccc(O)cc1)[C@@H](CBr)c1ccc(O)cc1` here?
A: 0.59

Q: And the Ratio [2]?
A: 1.41

Q: And the Ratio [3]?
A: 1

Q: What about the Ratio [4] of the same compound?
A: 0.48

Q: What about the Ratio [5] of the same compound?
A: 0.13

Q: What about the Injected dose [6] of the same compound?
A: 0.93%

Q: And the Ratio [7]?
A: 0.26

Q: And the Injected dose (Rattus norvegicus [8])?
A: 0.25%

Q: And the Ratio [9]?
A: 0.31

Q: What about the Ratio [10] of the same compound?
A: 0.52

Q: And the Ratio [11]?
A: 4.49

Q: What about the Injected dose (Rattus norvegicus [12]) of the same compound?
A: 0.18%

Q: What about the Ratio [13] of the same compound?
A: 0.74

Q: What about the Injected dose (Rattus norvegicus [14]) of the same compound?
A: 0.26%

Q: What about the Injected dose (Rattus norvegicus [15]) of the same compound?
A: 3.19%

Q: What about the Injected dose (Rattus norvegicus [16]) of the same compound?
A: 0.94%

Q: What about the Injected dose (Rattus norvegicus [17]) of the same compound?
A: 0.95%

Q: What about the Injected dose (Rattus norvegicus [18]) of the same compound?
A: 0.61%

Q: And the Injected dose (Rattus norvegicus [19])?
A: 1.05%

Q: And the Injected dose (Rattus norvegicus [20])?
A: 0.84%

Q: And the Ratio [21]?
A: 1.23

Q: What about the Ratio [22] of the same compound?
A: 0.98

Q: And the Injected dose (Rattus norvegicus [23])?
A: 1.28%

Q: What about the Ratio [24] of the same compound?
A: 0.55

Q: And the Ratio [25]?
A: 0.82

Q: And the Ratio [26]?
A: 0.58 and 0.33%

Q: What about the Injected dose (Rattus norvegicus [27]) of the same compound?
A: 1.38%

Q: What about the Injected dose (Rattus norvegicus [28]) of the same compound?
A: 3.16%

Q: What about the Injected dose (Rattus norvegicus [29]) of the same compound?
A: 1.36%

Q: And the Injected dose (Rattus norvegicus [30])?
A: 0.6%

Q: And the Ratio [31]?
A: 2.51

Q: And the Injected dose (Rattus norvegicus [32])?
A: 0.29%

Q: What about the Ratio [33] of the same compound?
A: 0.25

Q: What about the Injected dose (Rattus norvegicus [34]) of the same compound?
A: 0.56%

Q: And the Injected dose (Rattus norvegicus [35])?
A: 3.59%

Q: What about the Injected dose (Rattus norvegicus [36]) of the same compound?
A: 0.7%

Q: And the Ratio [37]?
A: 0.48

Q: What about the Injected dose (Rattus norvegicus [38]) of the same compound?
A: 0.3%

Q: And the “Injected dose (g)” value (Rattus norvegicus [39])?
A: 0.09%

Q: And the Ratio [40]?
A: 0.84

Q: What about the Injected (Rattus norvegicus [41]) of the same compound?
A: 3.19

Q: What about the Ratio [42] of the same compound?
A: 0.29

Q: What about the Ratio [43] of the same compound?
A: 1

Q: What about the Injected dose (Rattus norvegicus [44]) of the same compound?
A: 1.24%

Q: And the Ratio [45]?
A: 0.08

Q: And the Ratio [46]?
A: 0.5

Q: And the Injected dose (Rattus norvegicus [47])?
A: 0.37%

Q: And the Injected dose (Rattus norvegicus [48])?
A: 0.34%

Q: And the Injected dose (Rattus norvegicus [49])?
A: 0.95%

Q: And the Ratio [50]?
A: 1

Q: And the Ratio [51]?
A: 0.49

Q: What about the Injected dose (Rattus norvegicus [52]) of the same compound?
A: 0.68%

Q: And the Injected dose (Rattus norvegicus [53])?
A: 1.93%

Q: What about the Ratio [54] of the same compound?
A: 0.76

Q: What about the Ratio [55] of the same compound?
A: 0.6
